This is a sample that favours compounds with a hit; in the whole collection about 2% have one here.
NR2E3 ag-1: human photoreceptor-specific nuclear receptor agonism | CHO-S Gal4-NCOR/VP16-NR2E3 two-hybrid, luciferase | inhibition of corepressor binding, % at 3.98 µM | 0.35% of 360,000 active | AID 602229;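 active means inhibition above the mean of all tested compounds plus 3 SD, cut at about 70% in these data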;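 further: higher means lower luciferase signal from less NR2E3 corepressor binding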
Target sequence (Q9Y5X4 whole entry, looked up, the tested form may be a part): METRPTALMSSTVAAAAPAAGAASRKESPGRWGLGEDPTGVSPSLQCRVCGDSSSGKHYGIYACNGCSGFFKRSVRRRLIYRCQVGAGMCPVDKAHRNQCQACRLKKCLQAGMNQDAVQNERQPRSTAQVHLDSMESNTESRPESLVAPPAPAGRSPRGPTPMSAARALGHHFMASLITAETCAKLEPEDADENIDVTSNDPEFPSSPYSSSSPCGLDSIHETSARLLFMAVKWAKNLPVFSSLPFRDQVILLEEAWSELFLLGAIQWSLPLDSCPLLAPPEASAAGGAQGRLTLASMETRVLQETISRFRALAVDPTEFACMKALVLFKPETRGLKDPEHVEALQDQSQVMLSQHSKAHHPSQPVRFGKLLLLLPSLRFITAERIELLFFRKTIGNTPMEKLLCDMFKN
HIF activator: HIF pathway transcriptional activation. U2OS HRE-luciferase reporter, luminescence; normalized: DMSO 0%, desferrioxamine 100%. activation, % at 7.5 µM (by protocol). 0.32% of 300,000 active;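 active means mean activation of at least 10% of the iron chelator positive control signal, with at least half of replicates also reaching 10%; inconclusive means mean and replicate majority disagree about reaching 10%; inactive means mean and most replicates under 10%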
TROY signal inh: TROY signaling inhibition. Q293 LMP1-TROYcd NF-kB luciferase reporter, 4 h. inhibition, % at 10 µM. 0.98% of 360,000 active. AID 1347056;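 active means compounds whose plate-normalised and pattern-corrected inhibition of the luciferase reporter signal at the single screening dose is 50% or more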
NR2E3 ag-2: NR2E3 (human) agonism; Q9Y5X4; inhibition of corepressor binding, % at 4.78 µM; 0.12% of 320,000 active; GST-NR2E3/biotin-RetCOR TR-FRET, 1536-well;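 active means percent inhibition above the cutoff of mean plus 3 SD of all tested compounds, set per screening campaign, cut at about 20% in these data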
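Material – GST-tagged NR2E3 plus biotinylated RetCOR corepressor · Quantity – NR2E3 fusion 1.35 nM · Times – 5 h incubation at 4 °C · Medium – pH 7.5 Tris-based buffer · Technique – TR-FRET, Eu(K)-anti-GST donor, streptavidin-D2 acceptor, ex 340, em 617/671 nm · Benchmarks – high control biotin, low control 0.6% DMSO · Format – 1536-well plates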
EBV LMP1 NFkB: reduces LMP1-driven NF-kappaB luciferase signal; AID 504558; LMP1-induced NF-kappaB luciferase reporter cells, luminescence; inhibition, % at 12.5 µM; 0.69% of 350,000 active; in the data active means inhibition above about 41%; inconclusive means no clear call, values can overlap the other calls
Large screens that a line does not name were inactive.

O=C(Nc1ccccc1)C1=C[C@H](C2CCCCC2)C[C@H](OCc2ccc(CO)cc2)O1	TROY signal inh 66
O=c1c2ccccc2nc(COc2ccccc2)n1/N=C/c1cc([N+](=O)[O-])ccc1O	HIF activator 11
O=C(Nc1cccc(Cl)c1)Nc1cc(S(=O)(=O)N2CCCCC2)ccc1Cl	TROY signal inh 56
O=C1CCC(C(=O)N2CCCCCC2)CN1CCc1ccc(Cl)cc1 (configuration not stated)	EBV LMP1 NFkB 69
O=C(CSc1nnc(CNC(=O)c2c(F)cccc2Cl)o1)NCc1ccc(F)cc1	none
Cc1ccccc1CNc1ccc(C(CC(N)=O)NC(=O)c2ccc(Br)cc2)cc1[N+](=O)[O-] (configuration not stated)	EBV LMP1 NFkB 60
Cc1ccc(O)c(N=Cc2cc(Cc3ccccc3)cc([N+](=O)[O-])c2O)c1	TROY signal inh 52 (no result: NR2E3 ag-2)
O=C1CCC(C(=O)N2CCC(O)CC2)CN1CCc1ccc(Cl)cc1 (configuration not stated)	none
CCCC(=O)Nc1ccccc1NC(=O)c1ccc2c(c1)OCO2	EBV LMP1 NFkB 78
O=[N+]([O-])c1c(Nc2cccc(O)c2)cc(Cl)c2nonc12	TROY signal inh 88.2, EBV LMP1 NFkB 56.0
O=C(Nc1ccc(C(F)(F)F)cc1)c1ccccc1-n1cnnn1	none (no result: HIF activator)
CC(C)=CCc1c(O)cc2oc3c(CC=C(C)C)c(O)c(O)c(CC=C(C)C)c3c(=O)c2c1O	TROY signal inh 58.2
COc1cccc(-c2cc3c(c4c2ccn4C)C2CCC3C2)c1 (configuration not stated)	none (no result: HIF activator, NR2E3 ag-2, EBV LMP1 NFkB)
CC(=O)N1CCC(C(=O)NCCOc2ccc(C)cc2)CC1	none
COc1cc2c3nnc(-c4ccc(F)cc4)c-3cn(Cc3ccc(F)cc3)c2cc1OC	none
Cn1nc(C(F)(F)F)cc1C(=O)NC1CCCCCC1	HIF activator 237
COc1ccccc1C(=O)Nc1c[nH]c(=O)[nH]c1=O	EBV LMP1 NFkB 52.5 (no result: NR2E3 ag-2)
COc1cc(/C=C/C(=O)OCC(=O)N2c3ccccc3NC(=O)C2(C)C)cc(OC)c1OC	none (no result: HIF activator)
Cc1cc(C(=O)N/N=C/c2cc(N=Nc3ccccc3)ccc2O)n[nH]1	HIF activator 19
CCCn1c(C(O)c2cccc(OC)c2)nc2ccccc21 (configuration not stated)	none (no result: NR2E3 ag-2)
Nc1nonc1C(=O)NCCNCc1ccccc1OCc1ccccc1F	none
CCOC(=O)[C@@H]1[C@H]2COc3ccc(Br)cc3[C@H]2N2C(=O)N(c3ccc(C)cc3)C(=O)[C@]12C	none
Cc1nn(-c2ccccc2)c(C)c1NC(=O)COc1ccc2ccccc2c1	TROY signal inh 54.7
NC(N)=NC(=O)c1nc(Cl)c(N2CCCCCC2)nc1N	EBV LMP1 NFkB 74.0 (no result: HIF activator)
Cc1ccc(NC(=S)N(C)Cc2cn(C)c3ccccc23)cc1	none
CCOC(=O)c1csc(-c2csc(CCNC(=O)c3ccccc3)n2)n1	none (no result: HIF activator, NR2E3 ag-2)
CCC(C)(C)C1CCC(=NNC(=S)Nc2ccccc2)CC1 (configuration not stated)	none
CN(Cc1ccccc1)C(=O)[C@@H]1CCCN1C(=O)[C@@H]1CCCN1C(=O)OC(C)(C)C	none (no result: HIF activator, NR2E3 ag-2, EBV LMP1 NFkB)
C/C(=N\NS(=O)(=O)c1ccccc1)c1ccccc1	none
O=[N+]([O-])c1cc2c(cc1Br)-c1ccccc1C2	none (no result: HIF activator, NR2E3 ag-2)
COc1ccc(CCNC(=O)CCc2cn(C)c3ccccc23)c(OC)c1OC	none
COc1ccc(CC(=O)NNC(=S)NCC2CC2)cc1OC	HIF activator 30.4
CNC(=O)Cn1nc(-c2ccc(Cl)cc2)c2ccccc2c1=O	none
CC1(C)Oc2cc3oc(-c4cc(O)cc(O)c4)cc3cc2CC1O (configuration not stated)	TROY signal inh 80.1
Cn1c(=O)c2[nH]c(CCCCc3nc4ccccc4[nH]3)nc2n(C)c1=O	none (no result: HIF activator, NR2E3 ag-2)
CCn1c(SCC(=O)Nc2cccc(C)c2)nc2nc3c(cc2c1=O)COC(C)(C)C3	none
O=C(c1cc(COc2ccc3ncccc3c2)on1)N1CCC(O)CC1	none
Oc1ccc(Oc2ccc3c(C(F)(F)F)cc(C(F)(F)F)nc3n2)cc1	EBV LMP1 NFkB 48
Cc1ccc(CN=c2c([N+](=O)[O-])nn(-c3ccc4c(c3)OCCO4)n2O)cc1	none

Screening data: PubChem BioAssay, several laboratories
